Compounds with a hit are over-represented: about 6.3% of the library has one in this group of screens.
RORa activator – activators of human nuclear receptor RORA; P35398; activation, % at 10 µM; CHO-K1 Gal4-RORA LBD luciferase reporter, luminescence; percent increase over mock-subtracted basal signal; AID 560; 65,000 compounds, 1.5% hits;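 active means activation above the mean of all tested compounds plus 3 SD, cut at about 49% in these data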;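 further: 0% = DMSO-treated RORA cells and 100% = added signal equal to DMSO minus mock-transfected cells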
M1 agonist – agonists of M1 muscarinic receptor; CHO-M1 cells, Fluo-4 calcium fluorescence, agonist mode; stronger effect = higher value; B-score at 10 µM; 64,000 compounds, 3% hits;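 active means fluorescence rise, raw or as B-score row- and column-corrected plate score, outside the 99.7% band of its plate's samples, either direction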
M1 antag – antagonists of rat M1 muscarinic receptor; P08482; CHO-M1 cells, Fluo-4 calcium, ACh EC80 antagonist mode; stronger effect = lower value; B-score at 10 µM; 64,000 compounds, 3.4% hits;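 active means calcium fluorescence response, raw or row-and-column corrected B-score, differing from the plate sample mean either way at a set confidence level, mostly lower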
Target sequence (P08482 whole entry, looked up): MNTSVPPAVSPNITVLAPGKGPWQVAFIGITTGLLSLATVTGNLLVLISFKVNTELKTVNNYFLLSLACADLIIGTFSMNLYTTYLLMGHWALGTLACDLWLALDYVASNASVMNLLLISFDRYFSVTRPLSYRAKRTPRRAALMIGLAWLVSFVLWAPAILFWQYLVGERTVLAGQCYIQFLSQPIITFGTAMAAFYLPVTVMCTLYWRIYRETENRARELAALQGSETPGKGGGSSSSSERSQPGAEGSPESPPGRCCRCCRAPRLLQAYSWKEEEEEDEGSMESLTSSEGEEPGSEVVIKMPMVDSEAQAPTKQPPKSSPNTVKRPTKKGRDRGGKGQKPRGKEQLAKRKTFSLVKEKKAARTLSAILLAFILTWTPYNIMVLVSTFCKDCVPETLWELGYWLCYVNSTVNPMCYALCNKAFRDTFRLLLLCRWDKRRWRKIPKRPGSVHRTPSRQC
SF-1 act – activates the human nuclear receptor SF-1 | Q13285 | CHO-K1 Gal4-SF-1 LBD luciferase reporter; % increase over DMSO SF-1-specific signal | activation, % at 10 µM | 65,000 compounds, 1.9% hits | AID 522;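 active means activation above the mean activation of all tested compounds plus 3 SD, cut at about 50% in these data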
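Material: CHO-K1 cells with Gal4–hSF-1 LBD chimera plus Gal4-driven luciferase / Input: 4,000 CHO-K1 cells per well / Incubation: compound exposure 20 h at 37 °C / Signal: luminescence read 15 min after SteadyLite luciferase reagent, after room-temperature equilibration / Read-out: percent activation versus DMSO / Benchmarks: DMSO negative control and −SF1 background wells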
MT1-MMP txn act – MT1-MMP promoter transcription activation | HT1080 MT1-MMP promoter luciferase reporter, luminescence, overnight; stronger effect = higher value | activation factor at 10 µM | 86,000 compounds, 0.16% hits | AID 750;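 active means activation factor of at least 2 for MT1-MMP transcription at 10 µM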
M1 antag confirm – confirmation of rat M1 muscarinic receptor antagonists. shares compounds with M1 antag. CHO-M1 cells, Fluo-4 calcium, ACh EC80 antagonism; stronger effect = lower value. calcium response (max-min fluorescence) at 10 µM. 1,700 compounds, 43% hits. AID 677;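 active means calcium response below the same-plate mean of wells given acetylcholine alone at its 80%-effect dose, minus 3 SD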;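 further: raw fluorescence intensity difference in arbitrary instrument units and not normalized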
mGluR4 antag – mGluR4 (human) activity, M1 antagonist secondary assay. shares compounds with M1 antag. CHO-mGluR4 calcium flux, Fluo-4 fluorescence, glutamate EC80; stronger effect = lower value. fluorescence response (max-min) at 10 µM. 1,700 compounds, 0.9% hits. AID 678;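 active means fluorescence response below the plate's average for near-maximal glutamate wells, less 3 SD of those wells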;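 further: raw unnormalized fluorescence span taken in the window right after glutamate addition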
* = called active by the depositor; x = no result given.

SMILES	RORa activator	M1 agonist	M1 antag	SF-1 act	MT1-MMP txn act	M1 antag confirm	mGluR4 antag
CN1C(=O)c2c(sc3c2CCCC3)NC1c1ccccc1O (configuration not stated)	18	-0.46	-2.7*	30	1.4	554	205
O=c1c2c([nH]c3ccccc13)CCCC2	x	x	x	x	1	x	x
COC(=O)CSc1ncccc1-c1nc2ccccc2[nH]1	12	-0.52	-2.3*	-7	1	682	231
O=C(O)CCCCCCC1C(=O)NC(=O)N1CCC(O)C1CCCCC1 (configuration not stated)	-11	-0.032	1.1	10	1	x	x
Cc1c(C(=O)NCc2cccnc2)oc2ccc(S(=O)(=O)N3CCCCCC3)cc12	14	-0.73	-1.6*	-14	1.1	617	268
CCOC(=O)Cn1c(=O)c2c(nc(Br)n2Cc2ccccc2)n(C)c1=O	-16	-0.19	0.38	0	1	x	x
CCCCOc1ccc2c(C)cc(=O)oc2c1OCCCC	x	x	x	x	1.2	x	x
CCOC(=O)N1CCN(C(=O)c2ccc3c(c2)sc2nc(-c4ccccc4)cn23)CC1	62*	3.1	-2.9*	110*	1.5	397*	292
c1ccc2c(c1)nc(CN1CCOCC1)n1c3ccccc3nc21	-2	4.2	0.031	8	1	x	x
O=C(Cc1ccccc1)N1CCN(C(=O)c2ccco2)CC1	x	x	x	x	1.2	x	x
CC(=O)CC(=O)NC(=NC1CCCCC1)Nc1nc(C)cc(C)n1	9	-0.56	-2.9*	16	1	643	201
CCCCC(=O)Nc1ccc(NC(=O)CC)cc1OC	-18	-0.18	-1.6	5	1.2	x	x
Cn1c(=O)c2c(nc(SC3C(=O)CC(C)(C)CC3=O)n2C)n(C)c1=O	-5	-0.43	0.14	26	1.1	x	x
CC(=O)Nc1nc(N)n(-c2ccccc2)n1	x	x	x	x	1.3	x	x
CN1CCCCc2c1nc1c(c2N)CCCC1	9	-0.72	-2.5*	20	1.2	509	264
CCn1c(CNc2ccccc2Cl)nnc1SCC(=O)OC1CCCCC1	-17	0.55	-4.7*	-12	1	370*	220
Cc1nc2sccn2c(=O)c1CCN1CCC(=C(c2ccccc2)c2ccc(F)cc2)CC1	-8	0.65	-10*	-19	1.1	138*	209
O=C(CSc1ncn[nH]1)N(C1CCCCC1)C1CCCCC1	x	x	x	x	1	x	x
Nc1nc(N2CCCCC2)nc2ccccc12	16	-0.069	-5.9*	6	1.2	286*	268
CCN1C(=O)C2(C(C#N)=C(N)Oc3cc(C)oc(=O)c32)c2ccccc21 (configuration not stated)	-13	-0.17	0.25	-3	x	x	x
CCn1c(=O)cc(OCC(=O)N2CCN(C(=O)c3ccco3)CC2)c2ccccc21	1	-1.5	0.19	7	1.3	x	x
COc1ccccc1N1CCN(C(=O)C2c3ccccc3Oc3ccccc32)CC1	-18	-0.21	-1.3*	7	0.5	573	274
Nc1ccc2oc(-c3ccccn3)nc2c1	23	0.32	-0.13	36	1.4	x	x
Cc1c(CN2CCN(c3cccc(C(F)(F)F)c3)CC2)c(=O)n(-c2ccccc2)n1C	-1	-2.1	-4.4*	11	1.2	458*	228
c1ccc(N2CCN(c3c4c(nc5ncnn35)CCC4)CC2)cc1	0	-2.4	0.58	-12	0.9	x	x
SMILES	RORa activator	M1 agonist	M1 antag	SF-1 act	MT1-MMP txn act	M1 antag confirm	mGluR4 antag
O=C(CCS(=O)(=O)c1cccc2nsnc12)N1CCN(Cc2ccc3c(c2)OCO3)CC1	-5	-0.51	-2.5*	1	1.1	473	221
CCCS(=O)(=O)N1CCCC(C(=O)NCCN2CCC(Cc3ccccc3)CC2)C1 (configuration not stated)	-2	0.7	-2.4*	11	1.2	524	214
COc1cc(C(=O)N2CCN(C(=O)C3CC3)CC2)cc(OC)c1OC	-7	-0.94	-3.1*	11	1.2	543*	224
O=C(Nc1cc(S(=O)(=O)N2CCOCC2)ccc1Cl)C(=O)c1c(-c2ccccc2)cc2ccccn12	x	x	x	x	1.3	x	x
CCCCn1c(=O)n(Cc2cccc(F)c2)c(=O)c2c1ncn2Cc1ccco1	-4	0.33	-1.5*	2	1.1	515	213
Cc1nnc2ccc(N3CCN(C(=O)c4ccccc4)CC3)nn12	7	-0.69	-0.96	-14	1.1	x	x
